This passage reports inhibition, inhibition in vivo and Activity results from ChEMBL document CHEMBL4376814, “Novel cyclin-dependent kinase 9 (CDK9) inhibitor with suppression of cancer stemness activity against non-small-cell lung cancer” (Eur J Med Chem, 2019).

Calls of active or inactive are those of the source. The calls are words filed in the database; no cut-off is given here.

Experiment [1] deals with RAC-beta serine/threonine-protein kinase (Homo sapiens), P31751 [S474D]. The experiment is described as follows: Inhibition of recombinant human pkb-beta S474D mutant (120 to end residues) at 1 uM using GRPRTSSFAEGKK as substrate measured after 40 mins in presence of [gamma33P]ATP by scintillation counting method relative to control.
For experiment [2], the system named is Dual specificity protein kinase TTK (Homo sapiens), P33981 [S389A]. Put plainly: Inhibition of recombinant full-length human TTK S389A mutant at 1 uM using MBP as substrate measured after 40 mins in presence of [gamma33P]ATP by scintillation counting method relative to control.
In experiment [3] the target is MAP/microtubule affinity-regulating kinase 3 (Homo sapiens) (UniProt P27448). The experiment is described as follows: Inhibition of recombinant full-length human MARK3 at 1 uM using KKKVSRSGLYRSPSMPENLNRPR as substrate measured after 40 mins in presence of [gamma33P]ATP by scintillation counting method relative to control.
Experiment [4] deals with Serine/threonine-protein kinase 26 (Homo sapiens) (UniProt Q9P289). The experiment is described as follows: Inhibition of recombinant human MST4 (4 to 304 residues) at 1 uM using RLGRDKYKTLRQIRQ as substrate measured after 40 mins in presence of [gamma33P]ATP by scintillation counting method relative to control.
Experiment [5] concerns NCI-H1299. The experiment is described as follows: Antitumour activity against human H1299 cells xenografted in Balb/c mouse assessed as inhibition of tumour growth at 40 mg/kg, po administered for 21 days by digital caliper method relative to control. The class given is functional. To be noted: 504 h, read-out: TGI. In short, it runs like this:
(§1)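 Female nude mice, 6-8 weeks old, injected subcutaneously with 1×10^6 H1299 cells (100 µL of a 1×10^7/mL suspension in serum-free medium). At 100-120 mm3, randomized into groups of 5. Dosed orally each day for 21 days with drug dissolved in DMSO, or with vehicle. Caliper measurements and body weight taken every other day. Volume = short²×long×0.5. Growth inhibition based on change in volume relative to vehicle. Tumours weighed at the end.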

For experiment [6], the system named is RAF proto-oncogene serine/threonine-protein kinase (Homo sapiens), P04049 [Y340D,Y341D]. Put plainly: Inhibition of recombinant human c-RAF Y340D/Y341D double mutant ([…]) at 1 uM using inactive MEK1 as substrate measured after 40 mins in presence of [gamma33P]ATP by scintillation counting method relative to control.
The test system of experiment [7] is Tyrosine-protein kinase receptor UFO (Homo sapiens), P30530 [Q764R]. Put plainly: Inhibition of recombinant human AXL Q764R mutant (473 to end residues) at 1 uM using KKSRGDYMTMQIG as substrate measured after 40 mins in presence of [gamma33P]ATP by scintillation counting method relative to control.
The target in experiment [8] is Ephrin type-A receptor 2 (Homo sapiens) (UniProt P29317). The experiment is described as follows: Inhibition of recombinant human EphA2 (596 to 900 residues) at 1 uM using poly(Glu, Tyr) 4:1 as substrate measured after 40 mins in presence of [gamma33P]ATP by scintillation counting method relative to control.
Experiment [9] concerns the target Protein kinase C zeta type (Homo sapiens) (UniProt Q05513). Put plainly: Inhibition of recombinant human PKCzeta (2 to end residues) at 1 uM using ERMRPRKRQGSVRRRV as substrate measured after 40 mins in presence of [gamma33P]ATP by scintillation counting method relative to control. In short, it runs like this: (§2)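 Single-point inhibition at 1 µM was measured in the Eurofins KinaseProfiler panel. Values are the mean of two independent experiments.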

The target of experiment [10] is Cyclin-dependent kinase 9 (Homo sapiens) (UniProt P50750). Conditions: A549, 0.25 uM.
In experiment [11] the target is Serine/threonine-protein kinase 32A (Homo sapiens) (UniProt Q8WU08). Put plainly: Inhibition of recombinant full-length human STK32A at 1 uM using casein as substrate measured after 120 mins in presence of [gamma33P]ATP by scintillation counting method relative to control.
Experiment [12] has as its target Myosin light chain kinase 2, skeletal/cardiac muscle (Homo sapiens) (UniProt Q9H1R3). Put plainly: Inhibition of recombinant full length human MYLK2 at 1 uM using KKLNRTLSFAEPG as substrate measured after 40 mins in presence of [gamma33P]ATP by scintillation counting method relative to control. In short, it runs like this:
as §2

The test system of a further experiment is A549. Put plainly: Induction of apoptosis in human A549 cells assessed as early apoptotic cells at 0.5 uM after 48 hrs by AnnexinV-FITC/PI staining-based flow cytometric analysis (reference value: 2.91%). The class given is functional. (In general: In flow cytometry, cells or beads pass a laser one at a time.)
In experiment [13] the test system is NCI-H1299. The experiment is described as follows: Antitumour activity against human H1299 cells xenografted in Balb/c mouse assessed as inhibition of tumour growth at 80 mg/kg, po administered for 21 days by digital caliper method relative to control. The class given is functional. To be noted: 504 h, read-out: TGI. In short, it runs like this: as §1
In general terms: A xenograft is tissue or cells of one species grown in another, often human tumour cells in immunodeficient mice.

The target of experiment [14] is Cyclin-dependent kinase 14/Cyclin-Y (Homo sapiens) (UniProt O94921+Q8ND76). The experiment is described as follows: Inhibition of human CDK14/cyclinY at 1 uM by radiometric method relative to control. The class given is protein-complex assay. The essentials: (§3)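 Percent inhibition of kinase activity at a single compound concentration, measured by the outsourced Eurofins KinaseProfiler panel. Values are the mean of two independent experiments.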

Experiment [15] deals with Myotonin-protein kinase (Homo sapiens) (UniProt Q09013). The experiment is described as follows: Inhibition of recombinant human DMPK (1 to 549 residues) at 1 uM using KKSRGDYMTMQIG as substrate measured after 40 mins in presence of [gamma33P]ATP by scintillation counting method relative to control.
Experiment [16] concerns the target Dual specificity mitogen-activated protein kinase kinase 1 (Homo sapiens) (UniProt Q02750). Put plainly: Inhibition of recombinant full-length human MEK1 at 1 uM using unactive MAPK2 as substrate measured after 40 mins in presence of [gamma33P]ATP by scintillation counting method relative to control.
Experiment [17] deals with Mitogen-activated protein kinase kinase kinase 7 (Homo sapiens) (UniProt O43318). The experiment is described as follows: Inhibition of human TAK1 (1 to 303 residues) at 1 uM using casein as substrate measured after 40 mins in presence of [gamma33P]ATP by scintillation counting method relative to control. The essentials:
as §3

The target of experiment [18] is Activin receptor type-1B (Homo sapiens) (UniProt P36896). Put plainly: Inhibition of recombinant human ALK4 (150 to end residues) at 1 uM using casein as substrate measured after 40 mins in presence of [gamma33P]ATP by scintillation counting method relative to control.
For experiment [19], the target named is Serine/threonine-protein kinase haspin (Homo sapiens) (UniProt Q8TF76). The experiment is described as follows: Inhibition of recombinant human haspin (471 to end residues) at 1 uM using RARTLSFAEPG as substrate measured after 40 mins in presence of [gamma33P]ATP by scintillation counting method relative to control. The essentials:
as §2

Experiment [20] has as its system PI3-kinase p110-alpha/p85-alpha (Homo sapiens), P27986+P42336 [H1047R]. The experiment is described as follows: Inhibition of recombinant full-length human PI3K p110alpha/p85alpha H1047R mutant at 1 uM using phosphatidylinositol-4, 5-bisphosphate as substrate measured after 40 mins by fluorescence assay relative to control.
For experiment [21], the system named is Tyrosine-protein kinase BTK (Homo sapiens), Q06187 [R28H]. The experiment is described as follows: Inhibition of full-length recombinant human BTK R28H mutant at 1 uM using LSNLYHQGKFLQTFCGSPLYRRR as substrate measured after 40 mins in presence of [gamma33P]ATP by scintillation counting method relative to control. The essentials:
as §2

RAC-beta serine/threonine-protein kinase (Homo sapiens), P31751 [S474D], sequence (P31751 whole entry S474D): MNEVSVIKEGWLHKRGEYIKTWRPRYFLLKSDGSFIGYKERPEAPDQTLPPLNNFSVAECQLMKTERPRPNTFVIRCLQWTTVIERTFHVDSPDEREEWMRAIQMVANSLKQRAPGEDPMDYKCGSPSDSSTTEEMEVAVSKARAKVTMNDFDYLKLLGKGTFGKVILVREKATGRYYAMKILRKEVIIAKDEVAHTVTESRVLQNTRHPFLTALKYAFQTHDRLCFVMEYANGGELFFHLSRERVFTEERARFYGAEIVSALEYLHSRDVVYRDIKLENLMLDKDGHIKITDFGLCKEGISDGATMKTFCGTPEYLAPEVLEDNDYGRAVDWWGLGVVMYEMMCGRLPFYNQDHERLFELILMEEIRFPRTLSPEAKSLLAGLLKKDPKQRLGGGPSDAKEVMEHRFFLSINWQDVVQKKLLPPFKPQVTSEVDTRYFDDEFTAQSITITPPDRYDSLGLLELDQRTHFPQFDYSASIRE
Ephrin type-A receptor 2 (Homo sapiens), sequence (P29317 whole entry, the tested form may be a part): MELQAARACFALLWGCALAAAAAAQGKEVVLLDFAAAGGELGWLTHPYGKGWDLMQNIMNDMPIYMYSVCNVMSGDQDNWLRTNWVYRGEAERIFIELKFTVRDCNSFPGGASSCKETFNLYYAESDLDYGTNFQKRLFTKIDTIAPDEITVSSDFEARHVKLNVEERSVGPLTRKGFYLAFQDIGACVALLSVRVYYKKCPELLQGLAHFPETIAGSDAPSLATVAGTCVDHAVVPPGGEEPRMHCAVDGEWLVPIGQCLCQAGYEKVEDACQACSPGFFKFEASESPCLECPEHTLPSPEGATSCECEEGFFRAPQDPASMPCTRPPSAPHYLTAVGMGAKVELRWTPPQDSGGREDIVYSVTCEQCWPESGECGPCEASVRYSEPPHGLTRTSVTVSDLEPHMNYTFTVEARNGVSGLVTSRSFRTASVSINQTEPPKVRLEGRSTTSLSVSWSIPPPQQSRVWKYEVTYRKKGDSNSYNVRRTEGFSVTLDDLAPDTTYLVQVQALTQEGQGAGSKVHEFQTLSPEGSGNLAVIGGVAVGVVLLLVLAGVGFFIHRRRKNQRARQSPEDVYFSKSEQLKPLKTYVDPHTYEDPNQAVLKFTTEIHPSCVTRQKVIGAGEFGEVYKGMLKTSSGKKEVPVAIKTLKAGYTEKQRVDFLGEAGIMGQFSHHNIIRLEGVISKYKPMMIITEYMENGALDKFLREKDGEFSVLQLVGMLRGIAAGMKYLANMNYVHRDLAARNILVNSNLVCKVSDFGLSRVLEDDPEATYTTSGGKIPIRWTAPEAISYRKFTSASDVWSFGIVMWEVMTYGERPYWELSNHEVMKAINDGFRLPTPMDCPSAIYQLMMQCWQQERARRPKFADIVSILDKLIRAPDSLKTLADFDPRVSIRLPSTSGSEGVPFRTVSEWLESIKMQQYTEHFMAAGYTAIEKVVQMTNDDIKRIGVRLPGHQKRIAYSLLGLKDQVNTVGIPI
Serine/threonine-protein kinase 26 (Homo sapiens), sequence (Q9P289 2-416 limits assumed): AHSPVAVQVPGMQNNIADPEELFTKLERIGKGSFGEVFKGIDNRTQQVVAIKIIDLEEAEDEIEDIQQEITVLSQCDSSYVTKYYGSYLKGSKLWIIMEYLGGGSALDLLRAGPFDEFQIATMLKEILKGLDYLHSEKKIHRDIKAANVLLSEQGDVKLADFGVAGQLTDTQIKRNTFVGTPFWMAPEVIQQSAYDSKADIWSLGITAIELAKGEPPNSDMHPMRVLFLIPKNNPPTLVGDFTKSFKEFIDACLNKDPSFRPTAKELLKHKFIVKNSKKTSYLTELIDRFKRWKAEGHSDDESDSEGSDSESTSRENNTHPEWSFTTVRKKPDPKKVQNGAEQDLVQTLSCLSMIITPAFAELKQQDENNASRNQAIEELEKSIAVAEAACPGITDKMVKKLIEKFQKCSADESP
Dual specificity protein kinase TTK (Homo sapiens), P33981 [S389A], sequence (P33981 whole entry S389A): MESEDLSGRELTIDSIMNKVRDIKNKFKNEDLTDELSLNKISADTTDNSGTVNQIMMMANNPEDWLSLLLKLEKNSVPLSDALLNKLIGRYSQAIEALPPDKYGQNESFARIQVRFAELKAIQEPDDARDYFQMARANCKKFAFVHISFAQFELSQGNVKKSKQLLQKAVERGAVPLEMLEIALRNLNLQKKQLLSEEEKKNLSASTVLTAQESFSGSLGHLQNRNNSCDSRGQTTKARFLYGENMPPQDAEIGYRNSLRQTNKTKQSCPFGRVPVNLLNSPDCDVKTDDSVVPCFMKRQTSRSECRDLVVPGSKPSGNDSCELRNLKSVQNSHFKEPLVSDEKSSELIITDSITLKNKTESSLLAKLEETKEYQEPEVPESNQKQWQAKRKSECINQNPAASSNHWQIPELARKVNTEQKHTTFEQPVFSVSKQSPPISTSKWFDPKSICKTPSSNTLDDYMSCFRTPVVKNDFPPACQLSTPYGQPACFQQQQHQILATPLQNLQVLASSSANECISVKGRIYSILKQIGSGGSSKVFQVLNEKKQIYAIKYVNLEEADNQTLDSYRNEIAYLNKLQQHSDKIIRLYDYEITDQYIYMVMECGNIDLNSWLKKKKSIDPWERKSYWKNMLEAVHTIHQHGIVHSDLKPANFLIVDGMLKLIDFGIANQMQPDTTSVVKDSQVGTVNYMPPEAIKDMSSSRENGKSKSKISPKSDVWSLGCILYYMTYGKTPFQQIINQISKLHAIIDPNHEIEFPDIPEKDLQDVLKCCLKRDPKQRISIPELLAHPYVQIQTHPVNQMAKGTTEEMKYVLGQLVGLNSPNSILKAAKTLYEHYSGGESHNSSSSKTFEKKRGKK
Cyclin-dependent kinase 9 (Homo sapiens), sequence (P50750 whole entry): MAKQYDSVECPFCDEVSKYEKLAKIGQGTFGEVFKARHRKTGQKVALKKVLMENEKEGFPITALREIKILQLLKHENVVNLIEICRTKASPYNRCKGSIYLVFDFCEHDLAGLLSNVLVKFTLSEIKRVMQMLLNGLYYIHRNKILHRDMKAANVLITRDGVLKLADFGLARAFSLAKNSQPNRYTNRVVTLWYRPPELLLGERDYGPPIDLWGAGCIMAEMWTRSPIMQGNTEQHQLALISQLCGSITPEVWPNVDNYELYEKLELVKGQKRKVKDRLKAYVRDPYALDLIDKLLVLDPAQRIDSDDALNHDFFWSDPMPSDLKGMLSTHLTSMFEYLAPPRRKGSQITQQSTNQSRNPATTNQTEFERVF
Mitogen-activated protein kinase kinase kinase 7 (Homo sapiens), sequence (O43318 whole entry, the tested form may be a part): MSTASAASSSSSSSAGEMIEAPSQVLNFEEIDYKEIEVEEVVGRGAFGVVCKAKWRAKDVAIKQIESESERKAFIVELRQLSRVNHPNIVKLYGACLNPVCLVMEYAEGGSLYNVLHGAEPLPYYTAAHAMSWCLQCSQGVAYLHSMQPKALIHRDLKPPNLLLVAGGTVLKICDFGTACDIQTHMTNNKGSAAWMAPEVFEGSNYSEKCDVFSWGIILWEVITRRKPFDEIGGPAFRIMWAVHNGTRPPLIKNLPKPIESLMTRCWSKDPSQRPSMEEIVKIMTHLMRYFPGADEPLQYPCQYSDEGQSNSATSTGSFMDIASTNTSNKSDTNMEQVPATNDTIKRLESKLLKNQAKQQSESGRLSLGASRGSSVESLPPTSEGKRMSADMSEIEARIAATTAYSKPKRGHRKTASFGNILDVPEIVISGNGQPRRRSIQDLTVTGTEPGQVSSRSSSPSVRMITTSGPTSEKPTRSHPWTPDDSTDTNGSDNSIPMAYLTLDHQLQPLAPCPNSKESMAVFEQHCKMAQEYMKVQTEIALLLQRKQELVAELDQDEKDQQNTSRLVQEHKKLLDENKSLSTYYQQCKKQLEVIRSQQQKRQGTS
Dual specificity mitogen-activated protein kinase kinase 1 (Homo sapiens), sequence (Q02750 whole entry, the tested form may be a part): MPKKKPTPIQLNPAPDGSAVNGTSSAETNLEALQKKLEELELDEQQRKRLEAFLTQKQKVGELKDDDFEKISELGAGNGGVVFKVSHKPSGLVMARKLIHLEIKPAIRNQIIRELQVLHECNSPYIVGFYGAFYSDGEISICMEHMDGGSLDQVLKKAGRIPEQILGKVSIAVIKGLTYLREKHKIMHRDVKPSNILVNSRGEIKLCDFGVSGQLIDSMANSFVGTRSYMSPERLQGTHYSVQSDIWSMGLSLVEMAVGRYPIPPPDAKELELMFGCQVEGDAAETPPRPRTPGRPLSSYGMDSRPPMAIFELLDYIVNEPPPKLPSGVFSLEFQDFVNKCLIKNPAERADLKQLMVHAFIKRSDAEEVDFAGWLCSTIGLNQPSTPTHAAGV
Serine/threonine-protein kinase 32A (Homo sapiens), sequence (Q8WU08 whole entry): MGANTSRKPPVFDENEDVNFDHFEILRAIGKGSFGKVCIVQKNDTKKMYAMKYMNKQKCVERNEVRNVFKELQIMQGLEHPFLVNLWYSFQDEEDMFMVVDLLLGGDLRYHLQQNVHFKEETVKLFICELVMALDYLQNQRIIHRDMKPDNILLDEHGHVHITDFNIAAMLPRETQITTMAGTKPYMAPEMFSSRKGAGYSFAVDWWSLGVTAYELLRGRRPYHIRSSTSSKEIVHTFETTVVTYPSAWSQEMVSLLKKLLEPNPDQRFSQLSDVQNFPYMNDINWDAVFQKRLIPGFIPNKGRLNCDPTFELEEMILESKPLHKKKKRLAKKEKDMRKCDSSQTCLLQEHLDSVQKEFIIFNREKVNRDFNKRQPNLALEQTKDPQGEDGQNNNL
Activin receptor type-1B (Homo sapiens), sequence (P36896 whole entry): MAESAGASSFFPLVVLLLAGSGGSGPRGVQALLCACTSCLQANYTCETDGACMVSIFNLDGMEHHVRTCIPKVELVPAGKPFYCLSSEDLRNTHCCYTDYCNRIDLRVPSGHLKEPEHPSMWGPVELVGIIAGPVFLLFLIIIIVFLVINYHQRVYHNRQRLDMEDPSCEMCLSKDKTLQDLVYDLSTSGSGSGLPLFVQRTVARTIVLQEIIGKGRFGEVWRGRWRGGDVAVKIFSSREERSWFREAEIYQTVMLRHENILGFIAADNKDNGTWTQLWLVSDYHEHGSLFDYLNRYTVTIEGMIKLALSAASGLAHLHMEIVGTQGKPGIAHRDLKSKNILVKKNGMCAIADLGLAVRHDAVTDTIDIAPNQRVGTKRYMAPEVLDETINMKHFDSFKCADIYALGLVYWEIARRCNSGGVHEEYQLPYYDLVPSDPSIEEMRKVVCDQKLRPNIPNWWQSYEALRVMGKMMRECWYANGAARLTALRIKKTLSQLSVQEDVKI

Broadly, the inhibition is the share of the control response that was lost under treatment. On to `CN(C)C(=O)c1cc2cnc(Nc3ccc(NC(=O)CCCCCCCN=C=S)cc3)nc2n1C1CCCC1`, for which the inhibition came to 23% in [1]; 76% in [2]; 43% in experiment [3]; 6% in experiment [4]; 33% in experiment [6]; 71% in experiment [7]. In addition, the inhibition in experiment [8] was found to be 15%; in experiment [9], 1%; in [11], 33%; in experiment [12], 12%; in [14], 56%; in experiment [15], 5%. Further, the inhibition is 22% in experiment [16]; 79% in experiment [17]; 3% in [18]; 11% in experiment [19]; 2% in [20]; 1% in experiment [21]. The inhibition in vivo at 40 mg/kg in the experiment with NCI-H1299 [5] came to 89.7%. The inhibition result in [10] is “Active”. Moreover, in the experiment on A549, the Activity was 1.26%. Also, the inhibition in vivo at 80 mg/kg in the experiment with NCI-H1299 [13] was 94.7%.
